This is a sample that favours compounds with a hit; in the whole collection about 2.3% have one here.
TAAR1 antag = antagonists of human TAAR1; inhibition, % at 3 µM; AID 624466; CHO RD-HGA16 TAAR1, Fluo-8 calcium fluorescence, antagonist; 360,000 compounds, 1.5% hits; Q96RJ0;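 active means inhibition above a per-plate cutoff, the mean inhibition of test compounds on that plate plus 3 SD, cut at about 49% in these data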
Target sequence (Q96RJ0 whole entry, looked up): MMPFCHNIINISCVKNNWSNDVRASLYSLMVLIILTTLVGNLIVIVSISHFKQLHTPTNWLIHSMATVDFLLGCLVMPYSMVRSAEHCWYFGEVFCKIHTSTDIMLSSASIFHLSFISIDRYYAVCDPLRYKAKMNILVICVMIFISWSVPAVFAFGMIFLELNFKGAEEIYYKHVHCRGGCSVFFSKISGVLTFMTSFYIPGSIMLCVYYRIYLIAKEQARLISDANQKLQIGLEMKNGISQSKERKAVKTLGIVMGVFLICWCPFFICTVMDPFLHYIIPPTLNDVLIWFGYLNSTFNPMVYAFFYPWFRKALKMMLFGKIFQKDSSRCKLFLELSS
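Test system: RD-HGA16 CHO cells with stable hTAAR1 and Gα16 / Probe or stimulus: EC80 β-phenethylamine stimulus / Times: seeding 17-24 h prior, 75-min 37 °C, 30-min RT dye loading / Detection: Fluo-8 calcium-sensitive fluorescence / Read-out basis: % inhibition scaled between DMSO and EC80 PEA controls / Repeats: singlicate, one well per test compound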
V1aR counter = counter-screen for oxytocin receptor agonists: human V1a receptor agonists | activation, % at 3 µM | CHO-V1R cells, Fluo-8 calcium fluorescence, agonist mode; 0% DMSO, 100% 3 nM vasopressin | AID 2797 | P37288 | 320,000 compounds, 0.25% hits;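 active means activation above the mean activation of all tested compounds plus 3 SD, per screening run, cut at about 20% in these data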;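 further: signal is peak over basal fluorescence ratio across a 100 second FLIPR read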
Target sequence (P37288 whole entry, looked up): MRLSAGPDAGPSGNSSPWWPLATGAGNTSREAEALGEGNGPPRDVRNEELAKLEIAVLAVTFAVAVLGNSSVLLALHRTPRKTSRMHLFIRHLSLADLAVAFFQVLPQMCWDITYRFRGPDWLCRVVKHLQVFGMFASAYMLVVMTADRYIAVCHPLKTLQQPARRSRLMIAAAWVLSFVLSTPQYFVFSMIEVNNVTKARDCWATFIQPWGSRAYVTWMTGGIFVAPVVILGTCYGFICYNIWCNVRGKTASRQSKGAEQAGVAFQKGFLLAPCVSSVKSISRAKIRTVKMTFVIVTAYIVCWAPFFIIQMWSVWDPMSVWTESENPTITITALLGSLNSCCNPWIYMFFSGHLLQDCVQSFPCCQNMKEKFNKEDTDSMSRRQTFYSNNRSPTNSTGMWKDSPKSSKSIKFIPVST
OXTR ag = activates the human oxytocin receptor. CHO-OTR cells, Fluo-8 calcium fluorescence; normalized: DMSO 0%, oxytocin 100%. activation, % at 3 µM. 320,000 compounds, 0.32% hits. AID 2435;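 active means activation above the mean of all tested compounds plus 3 SD, cutoff set per screening run, cut at about 20% in these data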;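 further: peak over basal fluorescence ratio from a 100 s FLIPR kinetic read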
OXTR potentiate = potentiators of human oxytocin receptor; P30559; CHO-OTR cells, Fluo-8 calcium fluorescence, potentiator mode; 0% = oxytocin EC15, 100% = EC100; activation, % at 3 µM; 320,000 compounds, 0.061% hits;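 active means activation above that plate's cutoff, the mean activation of tested compounds plus 3 SD, cut at about 6.6% in these data, passing the limit was not always enough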
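Dosing: Single dose, 3.0 µM nominal final compound concentration | Material: Human OTR in CHO cells | Technique: Kinetic Fluo-8 calcium fluorescence | Benchmarks: EC15 oxytocin alone as 0%, 75 nM oxytocin as 100% | Probe or stimulus: Oxytocin at about EC15, sub-maximal agonist stimulus | Incubation: Compound 6 min at room temperature before oxytocin, 100 s read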
TAAR1 ag = agonists of human TAAR1 | activation, % at 3 µM | 360,000 compounds, 0.99% hits | AID 624467 | CHO RD-HGA16 TAAR1, Fluo-8 calcium fluorescence; vehicle wells 0%, saturating PEA agonist 100% | Q96RJ0;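 active means activation above the mean activation of all test compounds in the run plus 3 SD, cut at about 38% in these data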
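test system = CHO RD-HGA16 cells carrying human TAAR1 plus Gα16 | schedule = 17-24 h seeding, 75 min 37 °C dye, 30 min RT | compound dosing = 3 µM single concentration | control set = DMSO and PEA EC100 | replicates = n 1 | signal = Fluo-8 fluorescence, 5 s baseline then 140 s kinetic read | measure = percent activation vs PEA EC100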
Each line names hits and unclear results; the compound was inactive in the other large screens; ! = a repeat was not active.

COc1ccc(-c2noc(CCC(=O)N3CCN(c4cccc(OC)c4)CC3)n2)cc1	TAAR1 antag 53 (no result: V1aR counter, OXTR ag, OXTR potentiate)
O=C(NCCCc1ccccc1)C(=O)NCC1OCCN1S(=O)(=O)c1cc(F)ccc1F (stereo not drawn)	none
COc1ccc(-c2cc(C(=O)Nc3ccc(S(N)(=O)=O)cc3)c3ccccc3n2)cc1OC	none
COc1ccc(COc2ccccc2C(=O)NCc2ccccc2)cc1F	TAAR1 antag 71
C=CCN(c1ccccc1Cl)S(=O)(=O)c1cccc(C(=O)NCCc2ccc(OC)cc2)c1	TAAR1 antag 61
S=C(NN=C1CCCCC1=NNC(=S)N1CCOCC1)N1CCOCC1	none (no result: V1aR counter, OXTR ag, OXTR potentiate)
CCC1(c2ccccc2)NC(=O)N(CC(=O)N(C)CC(=O)Nc2ccc(F)c(F)c2F)C1=O (stereo not drawn)	none
O=C(Nc1ccc(Cl)cc1)Nc1cccnc1	TAAR1 ag 48
COC(=O)[C@]1(Cc2ccccc2)N[C@H](CN(C)C(=O)c2ccc(C(C)(C)C)cc2)[C@@H]2C(=O)N(Cc3ccccc3)C(=O)[C@@H]21	none
Cc1noc(C)c1NC(=O)N(C)C[C@@H]1Oc2c(NC(=O)c3ccncc3)cccc2C(=O)N([C@H](C)CO)C[C@@H]1C	none
Cc1oc2c(c(C)nn2-c2ccccc2)c(=O)c1Cl	none (no result: V1aR counter, OXTR ag, OXTR potentiate)
C/C(=N\NC(=O)c1c(C)nc2ccccn12)c1ccco1	none
CN(C)c1ccc(-c2csc(C(O)c3ccc(F)c(F)c3)n2)cc1 (stereo not drawn)	TAAR1 antag 99, TAAR1 ag 100 (no result: V1aR counter, OXTR ag, OXTR potentiate)
COC(=O)[C@]12C[C@H](CC(=O)N3CCN(C(=O)C4CC4)CC3)C(=O)N(Cc3ccc4c(c3)OCO4)C1=C[C@H](COCc1ccccc1)O[C@@H]2C	none (no result: V1aR counter, OXTR ag, OXTR potentiate)
O=C(/C=C/c1ccc(Cl)cc1Cl)NC(=S)Nc1ccc(CN2CCOCC2)cc1	none
Cc1ccc(SCCNC(=S)Nc2cc(C)cc(C)c2)cc1	TAAR1 antag 65
CC(C)/C=C1\CC/C(=C\c2ccc(N(C)C)cc2)C1=O	TAAR1 antag 72, V1aR counter 59, OXTR ag 69, TAAR1 ag 57
O=[N+]([O-])c1ccc(N2CCN(c3ccc([N+](=O)[O-])cc3CO)CC2)c(CO)c1	TAAR1 antag 53
N#Cc1cc([N+](=O)[O-])ccc1N1CCN(c2ccccc2O)CC1	TAAR1 antag 52
COc1cc(-c2cc(C(=O)Nc3cc(S(=O)(=O)N4CCOCC4)ccc3C)c3ccccc3n2)cc(OC)c1OC	TAAR1 antag 49 (no result: V1aR counter, OXTR ag, OXTR potentiate)
N#C/C(=C/Nc1ccccc1C(=O)O)C(N)=O	none
N#CCC(=O)Nc1ccc(C(=O)OCC(=O)c2c[nH]c3ccccc23)cc1	TAAR1 ag 43
CCOC(=O)C1=C(COC(=O)/C=C/c2ccccc2F)NC(=O)NC1C (stereo not drawn)	TAAR1 antag 56
CCCNC(=O)Cn1c(=O)/c(=C\c2ccc(-c3ccc([N+](=O)[O-])cc3)o2)s/c1=C\C(=O)C(C)(C)C	V1aR counter 37, OXTR ag 63 (no result: TAAR1 antag, TAAR1 ag)
Cc1nn(-c2ccccc2)c2c1C(c1ccc([N+](=O)[O-])cc1)N1C(=N2)C(=O)Nc2ccccc21 (stereo not drawn)	TAAR1 antag 51
O=C1NC(=S)S/C1=C\c1cc(Cl)cc(Cl)c1O	TAAR1 antag 65, TAAR1 ag 40 (no result: V1aR counter, OXTR ag, OXTR potentiate)
O=C(COc1ccccc1)Nc1ccc(CSc2ccccc2)cc1	TAAR1 antag 51
C[C@H](CO)N1C[C@H](C)[C@@H](CN(C)C(=O)Cc2ccccc2)OCc2cn(nn2)CCCC1=O	none (no result: V1aR counter, OXTR ag, OXTR potentiate)
CC(Oc1ccc(C#N)cc1)C(=O)Nc1ccc(-n2cnnn2)cc1 (stereo not drawn)	TAAR1 ag 44 (no result: V1aR counter, OXTR ag, OXTR potentiate)
COc1cccc(Nc2nc(C(N)CCc3ccccc3)cs2)n1 (stereo not drawn)	TAAR1 ag 45 (no result: V1aR counter, OXTR ag, OXTR potentiate)
COc1ccc(NC(=O)c2cn(-c3ccccc3)nc2-c2ccncc2)cc1	none
O=C1CSC(c2cccs2)N1c1nncs1 (stereo not drawn)	none (no result: V1aR counter, OXTR ag, OXTR potentiate)
CC(C)C[C@H]1CNC(=O)C(=O)N1C[C@@H]1CCCN1C[C@H](Cc1ccccc1)N1C[C@H](CC(C)C)N(CC2CCCCC2)C(=O)C1=O	none (no result: V1aR counter, OXTR ag, OXTR potentiate)
COc1cc2ccccc2cc1C(=O)N1CCc2ccccc21	none (no result: V1aR counter, OXTR ag, OXTR potentiate)
COc1ccc(NC(=O)N(Cc2cc3ccc(OC)cc3[nH]c2=O)CC2CCCO2)cc1 (stereo not drawn)	none
O=C(Nc1ccncc1)C1CCN(S(=O)(=O)c2ccc(Cl)c(C(F)(F)F)c2)CC1	TAAR1 ag 48
COc1ccc(Cc2nnc(NC(=O)c3ccc(OC)c(OC)c3)s2)cc1OC	none
O=C(NCC1CCCCC1)c1cc(S(=O)(=O)N2CCOCC2)ccc1F	TAAR1 ag 39
CCOC(=O)/C(=C/C=C1\Sc2cc(OCC)c(OCC)cc2N1CC)C(C)=O	TAAR1 antag 73, V1aR counter 289, OXTR ag 248, TAAR1 ag 158
COc1ccccc1-c1csc(NC(=O)c2cc(-c3cccs3)nc3ccccc23)n1	none
CN(C(=O)c1cccc(NC(=O)Cc2ccc(NC(=O)C3CCCN(C(=O)c4ccccc4)C3)cc2)c1)C1CC1 (stereo not drawn)	none (no result: V1aR counter, OXTR ag, OXTR potentiate)
CCC(C)[C@H]1CNC(=S)N1CCc1cc(C(F)(F)F)cc(C(F)(F)F)c1 (stereo partly drawn)	none
CCc1ccc(-c2n[nH]nc2C2=CC(=O)C[C@H](c3ccc(F)cc3)C2)cc1	none (no result: V1aR counter, OXTR ag, OXTR potentiate)
O=C1NC[C@H](CCCCN2CCN(CCc3ccccc3)C(=O)C2=O)N(Cc2ccccc2)C1=O	none (no result: V1aR counter, OXTR ag, OXTR potentiate)
Cc1cc(N2CCN(CC(C)(C)O)C[C@H]2C)ccc1N1CCN(CC(C)(C)O)[C@@H](C)C1	none (no result: V1aR counter, OXTR ag, OXTR potentiate)
O=C(Nc1nnc(-c2ccccc2)o1)c1nc2ccccc2s1	V1aR counter 83, OXTR ag 88, TAAR1 ag 154
CC1CCN(CC(=O)c2cccs2)CC1	none
CCOC(=O)N(C)C[C@H]1OCc2cn(nn2)CCCC(=O)N([C@@H](C)CO)C[C@@H]1C	none (no result: V1aR counter, OXTR ag, OXTR potentiate)
COc1ccc(CNC(=O)[C@@H]2CC=C[C@@H]3CCN(Cc4ccc(Cl)c(Cl)c4)C(=O)[C@@H]32)cc1	none
CCc1ccc2c(c1)Sc1ccccc1CC2N1CCN(C)CC1 (stereo not drawn)	TAAR1 ag 43
COc1ccccc1CC1CC(=O)N(c2ccc([N+](=O)[O-])cc2)C1=O (stereo not drawn)	none (no result: V1aR counter, OXTR ag, OXTR potentiate)
CCOc1ccc(-c2cc(C(=O)Nc3ccc4c(c3)OCCO4)c3ccccc3n2)cc1	TAAR1 antag 67
COC(=O)c1ccc(NC(=S)Nc2ccccc2)cc1	none
Nc1nc(CN2CCCCCC2)nc(Nc2ccccc2)n1	none
COc1ccc(C(O)c2nc(-c3ccc(N(C)C)cc3)cs2)cc1 (stereo not drawn)	TAAR1 ag 49 (no result: V1aR counter, OXTR ag, OXTR potentiate)
COCCN1C[C@@H](CO)O[C@@H](n2cnc3c(NCc4cc(OC)c(OC)c(OC)c4)ncnc32)C1	none (no result: V1aR counter, OXTR ag, OXTR potentiate)
C/C(=N\NC(=O)c1ccc(O)cc1)c1ccc(N2CCOCC2)cc1	none
Cc1cc2nc3c(=O)[nH]c(=S)[nH]c3nc2cc1NC(=O)C(F)(F)F	V1aR counter 80, OXTR ag 55
Cc1ccc(S(=O)(=O)N(CC(=O)NCc2ccncc2)Cc2ccc(F)cc2)cc1	none
CN1C[C@@H]2[C@@H]3C(=O)N(Cc4ccccc4)C(=O)[C@@H]3[C@](Cc3ccccc3)(C1=O)N2C(=O)c1ccc(C(C)(C)C)cc1	TAAR1 ag 42 (no result: V1aR counter, OXTR ag, OXTR potentiate)
COc1ccccc1-c1cccc(-c2nc(C(=O)Nc3nccs3)cc3c2[C@@H](CCO)N(C(C)=O)C3)c1	TAAR1 antag 54 (no result: V1aR counter, OXTR ag, OXTR potentiate)
